{"data": "Assay results of several laboratories", "organism": "Candida albicans", "observed": "microbial growth", "method": "broth dilution", "note": "Compare with care: the assays were run in different laboratories."}
{"Structure (SMILES)": "C/C(=N\\C1CCCCC1/N=C(\\C)c1c(O)c2ccccc2oc1=O)c1c(O)c2ccccc2oc1=O (centres unmarked)", "setting": "48 h", "MIC": "31.2 µg/mL"}
{"Structure (SMILES)": "CC(=O)N1CCN(c2ccc(OCC3COC(Cn4ccnc4)(c4ccc(Cl)cc4Cl)O3)cc2)CC1 (centres unmarked)", "test system": "58288", "setting": "48 h", "MIC": "16 µM"}
{"Structure (SMILES)": "Cc1ccc(N=Nc2c(N)nn3c(-c4ccc(C)cc4)cc(-c4ccc(OCc5ccccc5)cc4)nc23)cc1", "test system": "ATCC10231", "MIC": "31.3 µg/mL"}
{"Structure (SMILES)": "C=CC(=O)ON=C1C=CC(=C(C#N)c2ccccc2)C=C1", "test system": "ATCC10231", "setting": "48 h", "MIC": "2 µg/mL"}
{"Structure (SMILES)": "C/C(=N\\CCNCCNCC/N=C(\\C)c1c(O)c2ccccc2oc1=O)c1c(O)c2ccccc2oc1=O", "setting": "48 h", "MIC": "15.6 µg/mL"}
{"Structure (SMILES)": "C#CCOC(=O)ON=C1C=CC(=C(C#N)c2ccccc2)C=C1", "test system": "ATCC10231", "setting": "48 h", "MIC": "4 µg/mL"}
{"Structure (SMILES)": "C[C@@H]1[C@H](O)[C@@H](C)/C=C/C=C/C=C/C=C/C=C/C=C/C=C/[C@H](O[C@@H]2O[C@H](C)[C@@H](O)[C@H](N)[C@@H]2O)C[C@@H]2O[C@](O)(C[C@@H](O)C[C@@H](O)[C@H](O)CC[C@@H](O)C[C@@H](O)CC(=O)O[C@H]1C)C[C@H](O)[C@H]2C(=O)O", "test system": "SP3903", "setting": "48 h", "MIC": "< 0.25 µM"}
{"Structure (SMILES)": "C/C(=N\\c1nc(N)nc(/N=C(\\C)c2c(O)c3ccccc3oc2=O)n1)c1c(O)c2ccccc2oc1=O", "setting": "48 h", "MIC": "62.5 µg/mL"}
{"Structure (SMILES)": "CCn1c2ccccc2c2cc(CNC)ccc21", "test system": "SN152", "setting": "24 h", "MIC": "64 µg/mL"}
{"Structure (SMILES)": "N=c1sc(C(=O)c2ccc(Nc3cnccn3)cc2)nn1-c1ccc([N+](=O)[O-])cc1", "test system": "ATCC10231", "MIC": "12.5 µg/mL"}
{"Structure (SMILES)": "Nc1nn2c(-c3ccco3)cc(-c3ccc(OCc4ccccc4)cc3)nc2c1N=Nc1ccc(F)cc1", "test system": "ATCC10231", "MIC": "125 µg/mL"}
{"Structure (SMILES)": "OC(Cn1cncn1)(Cn1cncn1)c1ccc(F)cc1F", "test system": "SP3902", "setting": "48 h", "MIC": "8 µM"}
{"Structure (SMILES)": "N#CC(C#N)=C1SC(C(=O)c2ccc(Nc3cnccn3)cc2)=NN1c1ccc([N+](=O)[O-])cc1", "test system": "ATCC10231", "MIC": "12.5 µg/mL"}
{"Structure (SMILES)": "CC(=O)ON=C1C=CC(=C(C#N)c2ccccc2)C=C1", "test system": "ATCC10231", "setting": "48 h", "MIC": "2 µg/mL"}
{"Structure (SMILES)": "N#CC(C#N)=C1SC(C(=O)c2ccc(Nc3cnccn3)cc2)=NN1c1ccccc1", "test system": "ATCC10231", "MIC": "100 µg/mL"}
{"Structure (SMILES)": "Nc1nn2c(-c3ccc(Cl)cc3Cl)cc(-c3ccc(OCc4ccccc4)cc3)nc2c1N=Nc1ccc(F)cc1", "test system": "ATCC10231", "MIC": "62.5 µg/mL"}
{"Structure (SMILES)": "C/C(=N\\NC(=O)/N=C(\\C)c1c(O)c2ccccc2oc1=O)c1c(O)c2ccccc2oc1=O", "setting": "48 h", "MIC": "31.2 µg/mL"}
{"Structure (SMILES)": "Cc1ccc(-c2cc(-c3ccc(OCc4ccccc4)cc3)nc3c(N=Nc4ccc(F)cc4)c(N)nn23)cc1", "test system": "ATCC10231", "MIC": "62.5 µg/mL"}
{"Structure (SMILES)": "CC(C)c1ccc(/C=C2\\N=C(SCC(=O)O)N(c3ccccc3)C2=O)cc1", "test system": "ATCC10 ATCC10231", "MIC": "21 µg/mL"}
{"Structure (SMILES)": "N#CC(=C1C=CC(=NOC(=O)c2ccccc2)C=C1)c1ccccc1", "test system": "ATCC10231", "setting": "48 h", "MIC": "256 µg/mL"}
{"Structure (SMILES)": "COc1ccc(N2N=C(C(=O)c3ccc(Nc4cnccn4)cc3)SC2=C(C#N)C#N)cc1", "test system": "ATCC10231", "MIC": "12.5 µg/mL"}
{"Structure (SMILES)": "OC(Cn1cncn1)(Cn1cncn1)c1ccc(F)cc1F", "test system": "8", "setting": "24 h", "MIC": "1 µg/mL"}
{"Structure (SMILES)": "CCON=C1C=CC(=C(C#N)c2ccccc2)C=C1", "test system": "ATCC10231", "setting": "48 h", "MIC": "256 µg/mL"}
{"Structure (SMILES)": "CC(=O)N1CCN(c2ccc(OCC3COC(Cn4ccnc4)(c4ccc(Cl)cc4Cl)O3)cc2)CC1 (centres unmarked)", "setting": "48 h", "MIC": "1.95 µg/mL"}
{"Structure (SMILES)": "COc1ccc(N=Nc2c(N)nn3c(-c4ccc(C)cc4)cc(-c4ccc(OCc5ccccc5)cc4)nc23)cc1", "test system": "ATCC10231", "MIC": "62.5 µg/mL"}
{"Structure (SMILES)": "OC(Cn1cncn1)(Cn1cncn1)c1ccc(F)cc1F", "test system": "ATCC90028", "setting": "48 h", "MIC": "8 µg/mL"}
